Active and inactive are the calls of the source. The calls are words filed in the database; no cut-off is given here.
Tests used:
HEp-2 [1] = test: Induction of cell cycle arrest in human Hep2 cells assessed accumulation at G2/M phase incubated for 24 hrs by propidium iodide staining based flow cytometry; assay type: functional
HEp-2 [2] = test: Induction of cell cycle arrest in human Hep2 cells assessed accumulation at G0/G1 phase at 50 ug/ml incubated for 24 hrs by propidium iodide staining based flow cytometry (reference value: 74.51%); assay type: functional
[3] = Cytotoxicity against human Hep2 cells assessed as cell viability at 25 ug/ml incubated for 24 hrs by MTS assay; assay type: functional; details: HEp-2, 24 h, read-out: Activity
In short: (§1)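 Cells were held at 37 °C, 5% CO2 in humid air. HEp-2 (5 x 10³/well) and HCT-8 (7 x 10³/well) grew in DMEM + 10% heat-inactivated FBS and got compound (binary dilutions) 24 h after seeding. THP-1 (5 x 10³ cells, RPMI-1640 + 10% FBS) were added directly to the dilutions. Exposure lasted 24 h. MTS (CellTiter 96 AQueous One) read-out was absorbance at 490 nm.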

[4] = Reduction in PRKAA1 gene expression in human Hep2 cells at 50 ug/ml incubated for 24 hrs by real-time PCR method; assay type: functional, cell-based; details: HEp-2
In short: (§2)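 HEp-2 cells were treated 24 h at 10 or 50 µg/mL. Total RNA was extracted with Trizol, and 2 µg was reverse-transcribed. 50 ng cDNA went into TaqMan real-time PCR with beta-actin as endogenous control. Relative expression was calculated by the ∆∆CT method. Each experiment was run three times.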

[5] = Cytotoxicity against human Hep2 cells assessed as cell viability at 12.5 ug/ml incubated for 24 hrs by MTS assay; assay type: functional; details: HEp-2, 24 h, read-out: Activity; in short: as §1
HEp-2 [6] = test: Induction of cell cycle arrest in human Hep2 cells assessed accumulation at G0/G1 phase at 10 ug/ml incubated for 24 hrs by propidium iodide staining based flow cytometry (reference value: 74.51%); assay type: functional
HEp-2 [7] = test: Induction of cell cycle arrest in human Hep2 cells assessed accumulation at S phase at 50 ug/ml incubated for 24 hrs by propidium iodide staining based flow cytometry (reference value: 21.06%); assay type: functional
[8] = Reduction in PRKAA2 gene expression in human Hep2 cells at 50 ug/ml incubated for 24 hrs by real-time PCR method; assay type: functional, cell-based; details: HEp-2; in short: as §2
HEp-2 [9] = test: Induction of cell cycle arrest in human Hep2 cells assessed accumulation at G2/M phase at 10 ug/ml incubated for 24 hrs by propidium iodide staining based flow cytometry (reference value: 7.82%); assay type: functional
HEp-2 [10] = test: Increase in cyclin B gene expression in human Hep2 cells at 50 ug/ml incubated for 24 hrs by real-time PCR method; assay type: functional, cell-based; in short: as §2
HEp-2 [11] = test: Induction of cell cycle arrest in human Hep2 cells assessed accumulation at G2/M phase at 50 ug/ml incubated for 24 hrs by propidium iodide staining based flow cytometry (reference value: 7.82%); assay type: functional
[12] = Cytotoxicity against human HCT8 cells assessed as cell viability at 50 ug/ml incubated for 24 hrs by MTS assay; assay type: functional; details: HCT-8, 24 h, read-out: Activity; in short: as §1
HEp-2 [13] = test: Induction of cell cycle arrest in human Hep2 cells assessed accumulation at S phase at 10 ug/ml incubated for 24 hrs by propidium iodide staining based flow cytometry (reference value: 21.06%); assay type: functional
THP-1 [14] = test: Cytotoxicity against human THP1 cells assessed as cell viability at 50 ug/ml incubated for 24 hrs by MTS assay; assay type: functional; details: THP-1, 24 h, read-out: Activity; in short: as §1
[15] = Reduction in PRKAA2 gene expression in human Hep2 cells at 10 ug/ml incubated for 24 hrs by real-time PCR method; assay type: functional, cell-based; details: HEp-2; in short: as §2
HCT-8 [16] = test: Induction of apoptosis in human HCT8 cells assessed necrosis level at 50 ug/ml incubated for 24 hrs by annexin V-FITC and propidium iodide staining based flow cytometry (reference value: 1.12%); assay type: functional
THP-1 [17] = test: Cytotoxicity against human THP1 cells assessed as cell viability at 12.5 ug/ml incubated for 24 hrs by MTS assay; assay type: functional; details: THP-1, 24 h, read-out: Activity; in short: as §1
HCT-8 [18] = test: Induction of apoptosis in human HCT8 cells assessed late apoptosis level at 50 ug/ml incubated for 24 hrs by annexin V-FITC and propidium iodide staining based flow cytometry (reference value: 4.8%); assay type: functional
[19] = Cytotoxicity against human HCT8 cells assessed as cell viability at 12.5 ug/ml incubated for 24 hrs by MTS assay; assay type: functional; details: HCT-8, 24 h, read-out: Activity; in short: as §1
HCT-8 [20] = test: Induction of apoptosis in human HCT8 cells assessed early apoptosis level at 50 ug/ml incubated for 24 hrs by annexin V-FITC and propidium iodide staining based flow cytometry (reference value: 0.75%); assay type: functional
HCT-8 [21] = test: Induction of apoptosis in human HCT8 cells assessed viable cells level at 50 ug/ml incubated for 24 hrs by annexin V-FITC and propidium iodide staining based flow cytometry (reference value: 93.3%); assay type: functional
HEp-2 [22] = test: Increase in cyclin B gene expression in human Hep2 cells at 10 ug/ml incubated for 24 hrs by real-time PCR method; assay type: functional, cell-based; in short: as §2
[23] = Cytotoxicity against human Hep2 cells assessed as cell viability at 50 ug/ml incubated for 24 hrs by MTS assay; assay type: functional; details: HEp-2, 24 h, read-out: Activity; in short: as §1
[24] = Cytotoxicity against human HCT8 cells assessed as cell viability at 25 ug/ml incubated for 24 hrs by MTS assay; assay type: functional; details: HCT-8, 24 h, read-out: Activity; in short: as §1
THP-1 [25] = test: Cytotoxicity against human THP1 cells assessed as cell viability at 25 ug/ml incubated for 24 hrs by MTS assay; assay type: functional; details: THP-1, 24 h, read-out: Activity; in short: as §1
[26] = Reduction in PRKAA1 gene expression in human Hep2 cells at 10 ug/ml incubated for 24 hrs by real-time PCR method; assay type: functional, cell-based; details: HEp-2; in short: as §2
HEp-2 [27] = test: Induction of apoptosis in human Hep2 cells assessed as increase in p53 S15/S46/S392 phosphorylation level at 50 ug/ml incubated for 24 hrs by protein array method; assay type: functional, cell-based
HEp-2 [28] = test: Reduction in livin protein levels in human Hep2 cells at 50 ug/ml incubated for 24 hrs by protein array method; assay type: functional, cell-based
HEp-2 [29] = test: Reduction in XIAP levels in human Hep2 cells at 50 ug/ml incubated for 24 hrs by protein array method; assay type: functional, cell-based
HEp-2 [30] = test: Reduction in c-IAP1 levels in human Hep2 cells at 50 ug/ml incubated for 24 hrs by protein array method; assay type: functional, cell-based
HEp-2 [31] = test: Increase in FADD protein expression in human Hep2 cells at 50 ug/ml incubated for 24 hrs by protein array method; assay type: functional, cell-based
HEp-2 [32] = test: Reduction in survivin protein levels in human Hep2 cells at 50 ug/ml incubated for 24 hrs by protein array method; assay type: functional, cell-based
HEp-2 [33] = test: Increase in TRAIL-R2 protein expression in human Hep2 cells at 50 ug/ml incubated for 24 hrs by protein array method; assay type: functional, cell-based
HEp-2 [34] = test: Increase in cleaved-caspase-3 levels in human Hep2 cells at 50 ug/ml incubated for 24 hrs by protein array method; assay type: functional, cell-based
HEp-2 [35] = test: Increase in caspase-8 levels in human Hep2 cells at 50 ug/ml incubated for 24 hrs by protein array method; assay type: functional, cell-based
HEp-2 [36] = test: Reduction in HSP27 protein levels in human Hep2 cells at 50 ug/ml incubated for 24 hrs by protein array method; assay type: functional, cell-based
HEp-2 [37] = test: Reduction in HSP70 protein levels in human Hep2 cells at 50 ug/ml incubated for 24 hrs by protein array method; assay type: functional, cell-based
HEp-2 [38] = test: Increase in TRAIL-R1 protein expression in human Hep2 cells at 50 ug/ml incubated for 24 hrs by protein array method; assay type: functional, cell-based
HEp-2 [39] = test: Reduction in c-IAP2 levels in human Hep2 cells at 50 ug/ml incubated for 24 hrs by protein array method; assay type: functional, cell-based
HEp-2 [40] = test: Increase in Fas/TNFRSF6 protein expression in human Hep2 cells at 50 ug/ml incubated for 24 hrs by protein array method; assay type: functional, cell-based
HEp-2 [41] = test: Reduction in pro-caspase-3 levels in human Hep2 cells at 50 ug/ml incubated for 24 hrs by protein array method; assay type: functional, cell-based
HEp-2 [42] = test: Increase in PRKAA2 gene expression in human Hep2 cells at 50 ug/ml incubated for 24 hrs by real-time PCR method; assay type: functional, cell-based; in short: as §2
HEp-2 [43] = test: Increase in PRKAA1 gene expression in human Hep2 cells at 50 ug/ml incubated for 24 hrs by real-time PCR method; assay type: functional, cell-based; in short: as §2

## Cn1cc(C(=O)NC(=S)Nc2ccccc2Br)cn1
HEp-2 [1]
  Activity: Dose-dependent effect
HEp-2 [2]
  Activity: 70.17%
[3]
  viability at 25 µg/mL: 100%
[4]
  Activity: inactive
[5]
  viability at 12.5 µg/mL: 100%
HEp-2 [6]
  Activity: 74.41%
HEp-2 [7]
  Activity: 21.87%
[8]
  Activity: inactive
HEp-2 [9]
  Activity: 10.28%
HEp-2 [10]
  Activity: Active
HEp-2 [11]
  Activity: 15.93%
[12]
  viability at 50 µg/mL: 91.5%
HEp-2 [13]
  Activity: 19.09%
THP-1 [14]
  viability at 50 µg/mL: 31.9%
[15]
  Activity: inactive
HCT-8 [16]
  Activity: 1.87%
THP-1 [17]
  viability at 12.5 µg/mL: 98%
HCT-8 [18]
  Activity: 5.41%
[19]
  viability at 12.5 µg/mL: 100%
HCT-8 [20]
  Activity: 1.23%
HCT-8 [21]
  Activity: 91.5%
HEp-2 [22]
  Activity: Active
[23]
  viability at 50 µg/mL: 80%
[24]
  viability at 25 µg/mL: 100%
THP-1 [25]
  viability at 25 µg/mL: 59.4%
[26]
  Activity: inactive

## Cc1cs/c(=N\C(=O)c2cnn(C)c2)n1-c1ccc(I)cc1
HEp-2 [1]
  Activity: Dose-dependent effect
HEp-2 [2]
  Activity: 50.7%
[3]
  viability at 25 µg/mL: 100%
[4]
  Activity: Active
HEp-2 [27]
  Activity: Active
HEp-2 [28]
  Activity: Active
[5]
  viability at 12.5 µg/mL: 100%
HEp-2 [29]
  Activity: Active
HEp-2 [6]
  Activity: 66.94%
HEp-2 [30]
  Activity: Active
HEp-2 [7]
  Activity: 27.45%
HEp-2 [31]
  Activity: Active
[8]
  Activity: Active
HEp-2 [9]
  Activity: 9.07%
HEp-2 [32]
  Activity: Active
HEp-2 [33]
  Activity: Active
HEp-2 [34]
  Activity: Active
HEp-2 [11]
  Activity: 25.92%
HEp-2 [35]
  Activity: Active
[12]
  viability at 50 µg/mL: 91.8%
HEp-2 [13]
  Activity: 23.56%
HEp-2 [36]
  Activity: Active
THP-1 [14]
  viability at 50 µg/mL: 37.2%
[15]
  Activity: Active
HCT-8 [16]
  Activity: 1.41%
THP-1 [17]
  viability at 12.5 µg/mL: 99%
HEp-2 [37]
  Activity: Active
HCT-8 [18]
  Activity: 3.89%
[19]
  viability at 12.5 µg/mL: 100%
HEp-2 [38]
  Activity: Active
HCT-8 [20]
  Activity: 2.91%
HCT-8 [21]
  Activity: 91.8%
[23]
  viability at 50 µg/mL: 90%
[24]
  viability at 25 µg/mL: 100%
HEp-2 [39]
  Activity: Active
THP-1 [25]
  viability at 25 µg/mL: 86.9%
[26]
  Activity: Active
HEp-2 [40]
  Activity: Active
HEp-2 [41]
  Activity: Active

## Cn1cc(C(=O)NC(=S)Nc2cccc(Br)c2)cn1
HEp-2 [1]
  Activity: Dose-dependent effect
HEp-2 [2]
  Activity: 15.4%
[3]
  viability at 25 µg/mL: 82%
HEp-2 [42]
  Activity: Active
HEp-2 [27]
  Activity: Active
HEp-2 [28]
  Activity: Active
[5]
  viability at 12.5 µg/mL: 100%
HEp-2 [29]
  Activity: Active
HEp-2 [6]
  Activity: 66.12%
HEp-2 [30]
  Activity: Active
HEp-2 [7]
  Activity: 34.7%
HEp-2 [31]
  Activity: Active
HEp-2 [9]
  Activity: 18.43%
HEp-2 [32]
  Activity: Active
HEp-2 [10]
  Activity: Active
HEp-2 [33]
  Activity: Active
HEp-2 [34]
  Activity: Active
HEp-2 [11]
  Activity: 52.33%
HEp-2 [35]
  Activity: Active
[12]
  viability at 50 µg/mL: 78.2%
HEp-2 [13]
  Activity: 20.85%
HEp-2 [36]
  Activity: Active
THP-1 [14]
  viability at 50 µg/mL: 32%
[15]
  Activity: Active
HCT-8 [16]
  Activity: 7.58%
THP-1 [17]
  viability at 12.5 µg/mL: 77%
HEp-2 [43]
  Activity: Active
HEp-2 [37]
  Activity: Active
HCT-8 [18]
  Activity: 7.11%
[19]
  viability at 12.5 µg/mL: 94%
HEp-2 [38]
  Activity: Active
HCT-8 [20]
  Activity: 7.07%
HCT-8 [21]
  Activity: 78.2%
HEp-2 [22]
  Activity: Active
[23]
  viability at 50 µg/mL: 70%
[24]
  viability at 25 µg/mL: 89.8%
HEp-2 [39]
  Activity: Active
THP-1 [25]
  viability at 25 µg/mL: 55.8%
[26]
  Activity: Active
HEp-2 [40]
  Activity: Active
HEp-2 [41]
  Activity: Active

From ChEMBL document CHEMBL3603756, “Synthesis and apoptotic activity of new pyrazole derivatives in cancer cell lines” (2015)
